Measurements reported in ChEMBL document CHEMBL1122398, “Some biological properties of the impure dichloride salt of tetrakis[p-(dimethylamino)phenyl]ethylene and a pinacolone” (1983).
Several values for one entry are separate records, joined by “and”; a condition that tells them apart may be missing. Equal entries are not always repeated.

How the values were obtained:
Mus musculus [1] = assay: Tested for anti-lymphosarcoma in mice at the dose of 10 mg/kg; format: functional
Procedure, shortened: (§1)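 Groups of five female C3H mice received 7.5×10^6 Gardner lymphosarcoma (6C3 HED) cells per mouse intraperitoneally. Starting 1 day later, mice were dosed subcutaneously on the lower back once daily for 5 days, with test material in saline or 10% (CH₃)₂SO. Control mice received vehicle only. Read-outs were average survival in days and the number of mice surviving 50 days.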

Mus musculus [2] = assay: Tested for average survival days in control mice at a dose of 10 mg/Kg; format: functional; procedure, shortened: as §1
Mus musculus [3] = assay: Tested for average survival days in control mice at a dose of 5 mg/Kg; format: functional; procedure, shortened: as §1
Mus musculus [4] = assay: Number of mice with 50-day survival period after treating with 5 mg/Kg of compound out of 5 tested; format: functional; procedure, shortened: as §1
Mus musculus [5] = assay: Number of mice with 50-day survival period in control group at a dose of 5 mg/Kg tested out of 5 mice treated; format: functional; procedure, shortened: as §1
Mus musculus [6] = assay: Number of mice with 50-day survival period after treating with 10 mg/Kg of compound out of 5 tested; format: functional; procedure, shortened: as §1
Mus musculus [7] = assay: Number of mice with 50-day survival period in control group at a dose of 10 mg/Kg tested out of 5 mice treated; format: functional; procedure, shortened: as §1
Mus musculus [8] = assay: Tested for anti-lymphosarcoma activity in mice at the dose of 5 mg/kg by determining average survivals
Mus musculus [9] = species on record: Mus musculus; assay: Tested for average survival days in mice (control); format: functional; procedure, shortened: as §1
Mus musculus [10] = species on record: Mus musculus; assay: Tested for anti-lymphosarcoma activity in mice (control) with 50-day survival period out of 5 tested; format: functional; procedure, shortened: as §1
Mus musculus [11] = assay: Tested for anti-lymphosarcoma activity in mice at the dose of 10 mg/kg by determining average survivals; format: functional; procedure, shortened: as §1

| SMILES | Average survival (Mus musculus [1]) | Average survival (Mus musculus [2]) | Average survival (Mus musculus [3]) | No. of survivals (Mus musculus [4]) | No. of survivals (Mus musculus [5]) | No. of survivals (Mus musculus [6]) | No. of survivals (Mus musculus [7]) | Average survival (Mus musculus [8]) | Average survival (Mus musculus [9]) | No. of survivals (Mus musculus [10]) | Average survival (Mus musculus [11]) |
| --- | --- | --- | --- | --- | --- | --- | --- | --- | --- | --- | --- |
| CN(C)c1ccc(C(=C(c2ccc(N(C)C)cc2)c2ccc(N(C)C)cc2)c2ccc(N(C)C)cc2)cc1 | 37.6 days | 14.8 days | 14.8 days | 1 | 0 | 4 | 0 | 21.5 days |  |  |  |
| CN(C)c1ccc(C(=C2C=CC(=[N+](C)C)C=C2)C(c2ccc(N(C)C)cc2)c2ccc(N(C)C)cc2)cc1 |  |  |  |  |  | 0 |  | 13.2 days | 12.2 days | 0 |  |
| CN(C)c1ccc(C(=C2C=CC(=[N+](C)C)C=C2)C(=C2C=CC(=[N+](C)C)C=C2)c2ccc(N(C)C)cc2)cc1 |  |  |  |  |  | 4 |  |  | 14.8 days and 23 days |  | 37.6 days and 42.8 days |
